# According to ChEMBL document CHEMBL1144532, “Antiprotozoal and antimicrobial activities of O-alkylated and formylated acylphloroglucinols” (Bioorg Med Chem, 2007):
# The source made the active and inactive calls. The calls are words filed in the database; no cut-off is given here.
# Legend:
# Leishmania donovani [1] = assay: Antileishmanial activity against Leishmania donovani promastigotes after 48 hrs by Alamar blue assay; format: functional, organism-based
# Outline: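 L. donovani promastigotes grown in RPMI 1640 + 10% fetal calf serum at 26 °C; 3-day culture diluted to 5 × 10^5/mL, drug dilutions made directly in suspension, 48 h at 26 °C. Alamar blue fluorescence 544 nm ex/590 nm em; IC50 and IC90 from percent growth vs concentration curves.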
# LLC-PK1 [2] = assay: Cytotoxicity against LLC-PK1 cells up to 23.8 ug/mL by neutral red assay; format: cell-based, Sus scrofa; conditions: pig
# Vero [3] = assay: Cytotoxicity against Vero cells up to 23.8 ug/mL by neutral red assay; format: cell-based; conditions: chlorocebus sabaeus
# Staphylococcus aureus [4] = assay: Antibacterial activity against methicillin-resistant Staphylococcus aureus; format: functional, organism-based
# Outline: (§1)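 Samples in DMSO, serially diluted in 0.9% saline, tested in duplicate. Inoculum set against the 0.5 McFarland standard by absorbance at 630 nm, then diluted in broth. Growth, solvent and media controls included. Absorbance read at 630 nm before and after incubation. IC50 taken from percent growth versus concentration. Inactivity was scored at 20 µg/mL.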
# Aspergillus fumigatus = assay: Antifungal activity against Aspergillus fumigatus; format: functional, organism-based
# Outline: (§2)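 Samples in DMSO serially diluted in 0.9% saline, tested in duplicate; inocula set against 0.5 McFarland standard (absorbance 630 nm) and diluted in broth to recommended levels. Growth, solvent and media controls included. Read at 630 nm, or fluorescence 544ex/590em for M. intracellulare (modified Alamar Blue), before and after incubation; IC50 from percent growth versus concentration.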
# [5] = tested on: Mycobacterium intracellulare; assay: Antimicrobial activity against Mycobacterium intracellular; format: functional, organism-based; outline: as §2
# Plasmodium falciparum [6] = assay: Antimalarial activity against Plasmodium falciparum W2; format: functional, organism-based
# Outline: (§3)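 P. falciparum-infected erythrocytes at 2% parasitemia, 2% hematocrit in RPMI 1640 with 10% human serum and 60 µg/mL amikacin, exposed to serial dilutions 72 h at 37 °C under 90% N2/5% O2/5% CO2. Parasite LDH measured with Malstat reagent then NBT/PES, stopped with 5% acetic acid, A650; IC50 from dose–response. DMSO 0.25% vehicle.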
# Plasmodium falciparum [7] = assay: Antimalarial activity against Plasmodium falciparum D6; format: functional, organism-based; outline: as §3
# Vero [8] = assay: Cytotoxicity against Vero cells by neutral red assay; format: cell-based; conditions: chlorocebus sabaeus
# Outline: (§4)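 Cells seeded 25,000/well, grown 24 h, then exposed to samples 48 h; viable cells quantified by neutral red uptake. IC50 taken from logarithmic plots of growth inhibition versus concentration; DMSO vehicle control.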
# LLC-PK1 [9] = assay: Cytotoxicity against LLC-PK1 cells by neutral red assay; format: cell-based; conditions: Sus scrofa; outline: as §4
# Candida albicans [10] = assay: Antifungal activity against Candida albicans; format: functional, organism-based; outline: as §2
# Cryptococcus neoformans [11] = assay: Antifungal activity against Cryptococcus neoformans; format: functional, organism-based; outline: as §2
# Vero [12] = assay: Cytotoxicity against Vero cells up to 4.76 ug/mL by neutral red assay; format: cell-based; conditions: chlorocebus sabaeus
# LLC-PK1 [13] = assay: Cytotoxicity against LLC-PK1 cells up to 4.76 ug/mL by neutral red assay; format: cell-based, Sus scrofa; conditions: pig
# Cryptococcus neoformans [14] = assay: Antifungal activity against Cryptococcus neoformans at 20 ug/mL; format: functional, organism-based
# Staphylococcus aureus [15] = assay: Antibacterial activity against methicillin-resistant Staphylococcus aureus at 20 ug/mL; format: functional, organism-based; outline: as §1
# Candida albicans [16] = assay: Antifungal activity against Candida albicans at 20 ug/mL; format: functional, organism-based
# Leishmania donovani [17] = assay: Antileishmanial activity against Leishmania donovani promastigotes after 48 hrs at 40 ug/mL by Alamar blue assay; format: functional, organism-based
SMILES,IC50 (Leishmania donovani [1]),IC90 (Leishmania donovani [1]),Activity (Aspergillus fumigatus),Activity [5],Activity (Plasmodium falciparum [6]),Activity (Plasmodium falciparum [7]),Activity (Staphylococcus aureus [15]),other results
CC(=O)c1c(O)cc(OCCC(C)C)c(C(C)=O)c1O,40 µg/mL,> 40 µg/mL,,,,,,Activity (LLC-PK1 [2]): Not Active; Activity (Vero [3]): Not Active
Cc1c(O)c(C=O)c(O)c(C(=O)CC(C)C)c1O [GRANDINOL],21 µg/mL,39 µg/mL,inactive,inactive,inactive,inactive,,IC50 (Staphylococcus aureus [4]): 8 µg/mL; IC50 (Vero [8]): 8 µg/mL; IC50 (LLC-PK1 [9]): 7 µg/mL; IC50 (Candida albicans [10]): 10 µg/mL; IC50 (Cryptococcus neoformans [11]): 10 µg/mL
N=C(N)c1ccc(OCCCCCOc2ccc(C(=N)N)cc2)cc1 [PENTAMIDINE],1.5 µg/mL,4.9 µg/mL,inactive,inactive,,,,
C=CCOc1cc(O)c(C(=O)CC(C)C)c(O)c1C=O,5.3 µg/mL,31 µg/mL,,,,,,IC50 (Vero [8]): 17 µg/mL; IC50 (LLC-PK1 [9]): 9 µg/mL
Cc1c(O)c(C=O)c(O)c(C=O)c1O,,,inactive,inactive,inactive,inactive,inactive,Activity (Vero [12]): Not Active; Activity (LLC-PK1 [13]): Not Active; Activity (Cryptococcus neoformans [14]): inactive; Activity (Candida albicans [16]): inactive; Activity (Leishmania donovani [17]): inactive
CC(C)CCc1c(O)c(C=O)c(O)c(C=O)c1O,,,inactive,inactive,inactive,inactive,inactive,Activity (Vero [12]): Not Active; Activity (LLC-PK1 [13]): Not Active; Activity (Cryptococcus neoformans [14]): inactive; Activity (Candida albicans [16]): inactive; Activity (Leishmania donovani [17]): inactive
O=C(O)c1cn(C2CC2)c2cc(N3CCNCC3)c(F)cc2c1=O,,,inactive,inactive,,,,
CCN(CC)CCCC(C)Nc1ccnc2cc(Cl)ccc12 (configuration not stated),,,inactive,inactive,,,,
CC(C)CC(=O)c1c(O)cc(O)c(C=O)c1O,27 µg/mL,40 µg/mL,inactive,inactive,inactive,inactive,inactive,IC50 (Vero [8]): 14 µg/mL; Activity (Cryptococcus neoformans [14]): inactive; IC50 (LLC-PK1 [9]): 9.5 µg/mL; Activity (Candida albicans [16]): inactive
CC(=O)c1c(O)c(C)c(O)c(C=O)c1O,,,inactive,inactive,inactive,inactive,inactive,Activity (Vero [12]): Not Active; Activity (LLC-PK1 [13]): Not Active; Activity (Cryptococcus neoformans [14]): inactive; IC50 (Candida albicans [10]): 15 µg/mL; Activity (Leishmania donovani [17]): inactive
C=CCOc1cc(O)c(C(C)=O)c(O)c1C=O,,,,,,,,Activity (LLC-PK1 [2]): Not Active; Activity (Vero [3]): Not Active; Activity (Leishmania donovani [17]): inactive
C/C(=C\O)C(=O)c1c(O)cc(O)c(C=O)c1O,29 µg/mL,> 40 µg/mL,inactive,inactive,inactive,inactive,inactive,Activity (LLC-PK1 [2]): Not Active; Activity (Vero [3]): Not Active; IC50 (Candida albicans [10]): 2 µg/mL; IC50 (Cryptococcus neoformans [11]): 2.5 µg/mL
CC(C)CC(=O)c1c(O)c(C=O)c(O)c(C=O)c1O [JENSENONE],19 µg/mL,35 µg/mL,inactive,inactive,inactive,inactive,,Activity (Vero [12]): Not Active; IC50 (Staphylococcus aureus [4]): 20 µg/mL; Activity (LLC-PK1 [13]): Not Active; Activity (Cryptococcus neoformans [14]): inactive; IC50 (Candida albicans [10]): 5.5 µg/mL
CC(=O)c1c(O)cc(O)c(C(C)=O)c1O,27 µg/mL,> 40 µg/mL,inactive,inactive,inactive,inactive,inactive,IC50 (Vero [8]): 12 µg/mL; Activity (Cryptococcus neoformans [14]): inactive; IC50 (LLC-PK1 [9]): 11 µg/mL; Activity (Candida albicans [16]): inactive
CC(C)CCOc1cc(O)c(CCC(C)C)c(O)c1C=O,10 µg/mL,36 µg/mL,,,,,,IC50 (Vero [8]): 4.6 µg/mL; IC50 (LLC-PK1 [9]): 11.5 µg/mL
CC(C)CCOc1cc(O)c(C(=O)CC(C)C)c(O)c1C=O,4.2 µg/mL,> 40 µg/mL,,,,,,Activity (LLC-PK1 [2]): Not Active; Activity (Vero [3]): Not Active
CC(C)=CCc1c(O)c(C=O)c(O)c(C(=O)/C(C)=C/O)c1O,,> 40 µg/mL,inactive,inactive,inactive,inactive,inactive,IC50 (Vero [8]): 19 µg/mL; Activity (Cryptococcus neoformans [14]): inactive; IC50 (LLC-PK1 [9]): 14.5 µg/mL; Activity (Candida albicans [16]): inactive
CC(=O)c1c(O)cc(OCCC(C)C)c(C=O)c1O,7.8 µg/mL,> 40 µg/mL,,,,,,Activity (LLC-PK1 [2]): Not Active; Activity (Vero [3]): Not Active
C[C@@H]1[C@H](O)[C@@H](C)/C=C/C=C/C=C/C=C/C=C/C=C/C=C/[C@H](O[C@@H]2O[C@H](C)[C@@H](O)[C@H](N)[C@@H]2O)C[C@@H]2O[C@](O)(C[C@@H](O)C[C@@H](O)[C@H](O)CC[C@@H](O)C[C@@H](O)CC(=O)O[C@H]1C)C[C@H](O)[C@H]2C(=O)O [AMPHOTERICIN B],0.32 µg/mL,0.9 µg/mL,inactive,inactive,,,,IC50 (Candida albicans [10]): 0.3 µg/mL; IC50 (Cryptococcus neoformans [11]): 0.7 µg/mL
CC(C)CCOc1cc(O)c(C(=O)CC(C)C)c(O)c1C(=O)CC(C)C,24 µg/mL,> 40 µg/mL,,,,,,Activity (LLC-PK1 [2]): Not Active; Activity (Vero [3]): Not Active
CC(=O)c1c(O)cc(O)c(C=O)c1O,,,inactive,inactive,inactive,inactive,inactive,IC50 (Vero [8]): 17.5 µg/mL; Activity (Cryptococcus neoformans [14]): inactive; IC50 (LLC-PK1 [9]): 10 µg/mL; Activity (Candida albicans [16]): inactive; Activity (Leishmania donovani [17]): inactive
C=CCOc1cc(O)c(C(C)=O)c(O)c1C(C)=O,,,,,,,,Activity (LLC-PK1 [2]): Not Active; Activity (Vero [3]): Not Active; Activity (Leishmania donovani [17]): inactive
COc1cccc2c1C(=O)c1c(O)c3c(c(O)c1C2=O)C[C@@](O)(C(=O)CO)C[C@@H]3O[C@H]1C[C@H](N)[C@H](O)[C@H](C)O1,,,inactive,inactive,,,,
CCC(=O)c1c(O)c(C)c(O)c(C=O)c1O,,,inactive,inactive,inactive,inactive,inactive,Activity (Vero [12]): Not Active; Activity (LLC-PK1 [13]): Not Active; IC50 (Candida albicans [10]): 5 µg/mL; Activity (Leishmania donovani [17]): inactive; IC50 (Cryptococcus neoformans [11]): 20 µg/mL
C[C@@H]1CC[C@H]2[C@@H](C)C(=O)O[C@@H]3O[C@@]4(C)CC[C@@H]1[C@]32OO4,,,inactive,inactive,,,,
CCC(=O)c1c(O)cc(O)c(C=O)c1O,,,inactive,inactive,inactive,inactive,inactive,IC50 (Vero [8]): 18 µg/mL; IC50 (LLC-PK1 [9]): 11 µg/mL; Activity (Candida albicans [16]): inactive; Activity (Leishmania donovani [17]): inactive; IC50 (Cryptococcus neoformans [11]): 15 µg/mL
C=CCOc1cc(O)c(C(=O)CC(C)C)c(O)c1C(=O)CC(C)C,14 µg/mL,36 µg/mL,,,,,,Activity (LLC-PK1 [2]): Not Active; Activity (Vero [3]): Not Active
